Holding throughout (type): cell-based
The nature of data set [1]: Cytotoxicity against human TZM-bl cells assessed as reduction in cell viability incubated for 48 hrs by CellTiter 96 aqueous nonradioactive cell proliferation assay. In short, it runs like this:
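TZM-bl cells with serially diluted compounds, no virus, otherwise as in infection assay (48 h culture); viability read by CellTiter 96 non-radioactive cell proliferation assay.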

A short description of data set [2]: Binding affinity to two PBDs of N36 trimer of gp41 in HIV1 NL4-3 infected in human TZM-bl cells assessed as inhibition of viral fusion incubated for 48 hrs by Steady-Glo luciferase assay. The conditions noted are these: Human immunodeficiency virus 1, NL4-3, TZM-bl.
The test system of another data set is TZM-bl. Kind of data set: Binding affinity to two PBDs of N36 trimer of gp41 in HIV1 NL4-3 infected in human TZM-bl cells assessed as inhibition of viral fusion at 50 uM incubated for 48 hrs by Steady-Glo luciferase assay. The conditions noted are these: Human immunodeficiency virus 1.

As usually defined, the CC50 is the concentration that lowers cell viability or growth by half. For orientation: IC50 means the concentration at which inhibition is half-maximal. As for `O=C(O)C[C@H](NC(=O)CCC(=O)NCCOCCOCCOCCOCCOCCOCCOCCOCCOCCNC(=O)CCC(=O)N[C@@H](CC(=O)O)C(=O)Nc1ccc(C(=O)N[C@@H](Cc2c[nH]c3ccccc23)C(=O)O)cc1OCCc1c[nH]c2ccccc12)C(=O)Nc1ccc(C(=O)N[C@@H](Cc2c[nH]c3ccccc23)C(=O)O)cc1OCCc1c[nH]c2ccccc12`, the 50% cytotoxic concentration (CC50) at 48 h in data set [1] was over 50 µM. In addition, the concentration for half-maximal inhibition (IC50) in data set [2] is 36.3 µM.

As to `N[C@@H](CC(=O)O)C(=O)Nc1ccc(C(=O)N[C@@H](Cc2c[nH]c3ccccc23)C(=O)O)cc1OCCc1c[nH]c2ccccc12`, the CC50 at 48 h in data set [1] is over 50 µM. Moreover, in data set [2], the concentration for half-maximal inhibition (IC50) turned out to be 1.6 µM.

As a reminder, the inhibition is the change of the read-out against control, counted positive when it falls. Regarding `CC(C)C[C@H](NC(=O)c1ccc(NC(=O)[C@@H](N)Cc2c[nH]c3ccccc23)c(OCCc2c[nH]c3ccccc23)c1)C(=O)O`, the CC50 at 48 h in data set [1] is over 50 µM. Also, in the data set with TZM-bl, the inhibition is 1%.

Turning to `CC(C)C[C@H](NC(=O)c1ccc(NC(=O)[C@H](Cc2c[nH]c3ccccc23)NC(=O)CCC(=O)NCCOCCOCCOCCOCCOCCOCCOCCOCCOCCOCCOCCNC(=O)CCC(=O)N[C@@H](Cc2c[nH]c3ccccc23)C(=O)Nc2ccc(C(=O)N[C@@H](CC(C)C)C(=O)O)cc2OCCc2c[nH]c3ccccc23)c(OCCc2c[nH]c3ccccc23)c1)C(=O)O`, the CC50 at 48 h in data set [1] is over 50 µM. In addition, the IC50 in data set [2] is 15 µM.

In the case of `CC(C)C[C@H](NC(=O)c1ccc(NC(=O)[C@H](Cc2c[nH]c3ccccc23)NC(=O)CCC(=O)NCCOCCNC(=O)CCC(=O)N[C@@H](Cc2c[nH]c3ccccc23)C(=O)Nc2ccc(C(=O)N[C@@H](CC(C)C)C(=O)O)cc2OCCc2c[nH]c3ccccc23)c(OCCc2c[nH]c3ccccc23)c1)C(=O)O`, the CC50 at 48 h in data set [1] is over 50 µM. Moreover, the 50% inhibitory concentration (IC50) in data set [2] turned out to be 23.8 µM.

With `CC(C)C[C@H](NC(=O)c1ccc(NC(=O)[C@H](Cc2c[nH]c3ccccc23)NC(=O)CCC(=O)NCCOCCOCCOCCOCCOCCOCCOCCNC(=O)CCC(=O)N[C@@H](Cc2c[nH]c3ccccc23)C(=O)Nc2ccc(C(=O)N[C@@H](CC(C)C)C(=O)O)cc2OCCc2c[nH]c3ccccc23)c(OCCc2c[nH]c3ccccc23)c1)C(=O)O`, the CC50 at 48 h in data set [1] was over 50 µM. In addition, in data set [2], the IC50 turned out to be 17 µM.

For the compound `CC(C)C[C@H](NC(=O)c1ccc(NC(=O)[C@H](Cc2c[nH]c3ccccc23)NC(=O)CCC(=O)NCCOCCOCCOCCNC(=O)CCC(=O)N[C@@H](Cc2c[nH]c3ccccc23)C(=O)Nc2ccc(C(=O)N[C@@H](CC(C)C)C(=O)O)cc2OCCc2c[nH]c3ccccc23)c(OCCc2c[nH]c3ccccc23)c1)C(=O)O`, the 50% cytotoxic concentration (CC50) at 48 h in data set [1] is over 50 µM. The half-inhibitory concentration (IC50) in data set [2] came out at 22.8 µM.

Take `CC(C)C[C@H](NC(=O)c1ccc(NC(=O)[C@H](Cc2c[nH]c3ccccc23)NC(=O)CCC(=O)NCCOCCOCCOCCOCCOCCNC(=O)CCC(=O)N[C@@H](Cc2c[nH]c3ccccc23)C(=O)Nc2ccc(C(=O)N[C@@H](CC(C)C)C(=O)O)cc2OCCc2c[nH]c3ccccc23)c(OCCc2c[nH]c3ccccc23)c1)C(=O)O`: in data set [1], the 50% cytotoxic concentration (CC50) at 48 h is over 50 µM. For the same compound, the 50% inhibitory concentration (IC50) in data set [2] is 17.3 µM.

On to `COc1ccc(C[C@H](N)C(=O)Nc2ccc(C(=O)N[C@@H](Cc3c[nH]c4ccccc34)C(=O)O)cc2OCCc2c[nH]c3ccccc23)cc1`, for which the half-maximal cytotoxic concentration (CC50) at 48 h in data set [1] was over 50 µM. Also, the inhibition in the data set on TZM-bl is 0%.

With `CC(C)C[C@H](NC(=O)c1ccc(NC(=O)[C@H](Cc2c[nH]c3ccccc23)NC(=O)CCC(=O)NCCOCCOCCOCCOCCOCCOCCOCCOCCOCCNC(=O)CCC(=O)O)c(OCCc2c[nH]c3ccccc23)c1)C(=O)O`, the CC50 at 48 h in data set [1] was over 50 µM. Also, the inhibition in the data set with TZM-bl turned out to be 7%.

`CC(C)C[C@H](NC(=O)c1ccc(NC(=O)[C@H](Cc2c[nH]c3ccccc23)NC(=O)CCC(=O)NCCOCCOCCOCCOCCOCCOCCOCCOCCOCCNC(=O)CCC(=O)N[C@@H](Cc2c[nH]c3ccccc23)C(=O)Nc2ccc(C(=O)N[C@@H](CC(C)C)C(=O)O)cc2OCCc2c[nH]c3ccccc23)c(OCCc2c[nH]c3ccccc23)c1)C(=O)O`: in data set [1], the CC50 at 48 h was over 50 µM. The half-inhibitory concentration (IC50) in data set [2] was 1.7 µM.

For `Cc1cn([C@H]2C[C@H](N=[N+]=[N-])[C@@H](CO)O2)c(=O)[nH]c1=O` [ZIDOVUDINE], the CC50 at 48 h in data set [1] was over 100 µM. For the same compound, the IC50 in data set [2] amounted to 0.118 µM.

On to `COc1ccc(C[C@H](NC(=O)CCC(=O)NCCOCCOCCOCCOCCOCCOCCOCCOCCOCCNC(=O)CCC(=O)N[C@@H](Cc2ccc(OC)cc2)C(=O)Nc2ccc(C(=O)N[C@@H](Cc3c[nH]c4ccccc34)C(=O)O)cc2OCCc2c[nH]c3ccccc23)C(=O)Nc2ccc(C(=O)N[C@@H](Cc3c[nH]c4ccccc34)C(=O)O)cc2OCCc2c[nH]c3ccccc23)cc1`, for which the CC50 at 48 h in data set [1] is over 50 µM. For the same compound, in data set [2], the IC50 turned out to be 10.2 µM.

Source of the values: ChEMBL document CHEMBL4699628, “Bivalent HIV-1 fusion inhibitors based on peptidomimetics” (Bioorg Med Chem, 2020).
